Measured values taken from ChEMBL document CHEMBL4014338, “Discovery of Small Molecules as Multi-Toll-like Receptor Agonists with Proinflammatory and Anticancer Activities” (J Med Chem, 2017).
pEC50, pIC50: −log10 of the molar value.

Legend:
HeLa [1] = experiment: Cell cycle arrest in human HeLa cells assessed as accumulation at G2/M phase at 40 uM after 24 hrs by propidium iodide staining based flow cytometry (reference value: 17%); type: functional
HeLa [2] = experiment: Induction of apoptosis in human HeLa cells at 10 to 40 uM after 24 hrs by Annexin V-FITC/propidium iodide staining based flow cytometry (reference value: 10%); type: functional
How it was run: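 HeLa cells seeded at 3 × 10^5/well and attached 24 h, treated 24 h with 10, 20, 30 or 40 μM (DMSO or poly I:C 5 μg/mL as controls). Harvested with EDTA-free trypsin, washed twice in PBS, stained with annexin V-FITC/PI, and analyzed by flow cytometry. Early plus late apoptotic percentages reported as mean ± SD of three experiments.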

[3] = target: T1, Toll-like receptor 3/8/9 (Homo sapiens) (UniProt O15455+Q9NR96+Q9NR97); experiment: Agonist activity at TLR3/TLR8/TLR9 in human THP1 cells assessed as increase in TNFalpha production after 24 hrs by ELISA; type: cell-based
T1 sequence (O15455 whole entry, looked up, one chain of several): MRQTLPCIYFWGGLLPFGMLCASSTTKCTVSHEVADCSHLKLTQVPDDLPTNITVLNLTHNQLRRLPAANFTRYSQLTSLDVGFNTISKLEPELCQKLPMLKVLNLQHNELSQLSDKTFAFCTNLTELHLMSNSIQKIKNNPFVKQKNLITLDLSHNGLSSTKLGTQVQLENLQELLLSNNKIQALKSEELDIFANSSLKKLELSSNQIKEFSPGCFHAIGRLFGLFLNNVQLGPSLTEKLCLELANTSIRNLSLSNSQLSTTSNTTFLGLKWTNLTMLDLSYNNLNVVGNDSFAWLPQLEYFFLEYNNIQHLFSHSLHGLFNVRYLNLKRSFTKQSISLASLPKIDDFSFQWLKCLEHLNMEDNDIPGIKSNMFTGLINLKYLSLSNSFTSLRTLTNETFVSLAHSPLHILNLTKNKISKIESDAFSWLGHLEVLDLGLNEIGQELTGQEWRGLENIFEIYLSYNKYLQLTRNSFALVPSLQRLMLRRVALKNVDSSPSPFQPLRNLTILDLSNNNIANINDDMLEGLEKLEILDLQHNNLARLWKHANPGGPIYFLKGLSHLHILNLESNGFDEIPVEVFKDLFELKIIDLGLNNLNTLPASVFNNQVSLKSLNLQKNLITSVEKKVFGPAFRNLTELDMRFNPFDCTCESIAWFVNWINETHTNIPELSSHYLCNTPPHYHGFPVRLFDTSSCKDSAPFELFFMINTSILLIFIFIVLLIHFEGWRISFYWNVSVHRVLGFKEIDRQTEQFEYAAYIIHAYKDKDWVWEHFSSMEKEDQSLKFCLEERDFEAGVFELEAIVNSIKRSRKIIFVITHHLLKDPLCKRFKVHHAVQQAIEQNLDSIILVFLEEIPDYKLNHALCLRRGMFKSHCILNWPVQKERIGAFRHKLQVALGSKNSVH
T1 sequence (Q9NR96 whole entry, looked up, one chain of several): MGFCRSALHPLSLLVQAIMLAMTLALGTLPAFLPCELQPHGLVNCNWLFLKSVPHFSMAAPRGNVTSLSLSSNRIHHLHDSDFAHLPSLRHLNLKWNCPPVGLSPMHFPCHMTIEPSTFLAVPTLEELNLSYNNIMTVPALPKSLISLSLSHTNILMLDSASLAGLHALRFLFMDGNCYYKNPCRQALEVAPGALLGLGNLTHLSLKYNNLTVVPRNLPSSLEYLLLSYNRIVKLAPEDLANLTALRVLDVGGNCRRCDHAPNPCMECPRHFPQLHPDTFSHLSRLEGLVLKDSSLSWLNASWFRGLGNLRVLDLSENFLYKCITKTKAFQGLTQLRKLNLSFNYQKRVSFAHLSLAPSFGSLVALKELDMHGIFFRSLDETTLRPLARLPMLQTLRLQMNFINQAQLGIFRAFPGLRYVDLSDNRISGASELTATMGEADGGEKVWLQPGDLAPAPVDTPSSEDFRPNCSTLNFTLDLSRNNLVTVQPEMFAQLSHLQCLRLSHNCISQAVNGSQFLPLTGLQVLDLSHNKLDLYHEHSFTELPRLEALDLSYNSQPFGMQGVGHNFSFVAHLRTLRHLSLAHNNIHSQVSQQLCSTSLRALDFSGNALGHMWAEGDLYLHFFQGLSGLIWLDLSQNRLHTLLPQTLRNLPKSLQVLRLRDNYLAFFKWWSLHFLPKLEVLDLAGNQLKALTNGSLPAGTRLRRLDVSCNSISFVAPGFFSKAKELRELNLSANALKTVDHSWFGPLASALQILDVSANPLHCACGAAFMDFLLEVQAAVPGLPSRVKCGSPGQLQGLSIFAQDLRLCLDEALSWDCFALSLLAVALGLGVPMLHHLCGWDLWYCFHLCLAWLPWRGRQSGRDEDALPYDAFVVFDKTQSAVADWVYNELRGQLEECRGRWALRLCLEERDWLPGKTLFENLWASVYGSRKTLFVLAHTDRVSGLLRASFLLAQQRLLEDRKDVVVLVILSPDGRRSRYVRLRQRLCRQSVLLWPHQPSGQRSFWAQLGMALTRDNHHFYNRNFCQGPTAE
How it was run: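 THP-1 cells (1.5 × 10^6/well) in RPMI 1640 with 10% FBS, differentiated with PMA (20 nM) for 2 days, then 24 h in fresh medium; nonadherent cells removed. Compound added at indicated concentrations for 24 h. Supernatant TNF-α measured by ELISA. Reference ligands were poly I:C, R848 and CpG ODN2006.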

Toll-like receptor 8 = target: T2, Toll-like receptor 8 (Homo sapiens, UniProt Q9NR97); experiment: Agonist activity at human TLR8 expressed in HEK293 cells assessed as induction of NF-kB activation-mediated SEAP production after 24 hrs by HTS assay; type: cell-based
T2 sequence (Q9NR97 whole entry): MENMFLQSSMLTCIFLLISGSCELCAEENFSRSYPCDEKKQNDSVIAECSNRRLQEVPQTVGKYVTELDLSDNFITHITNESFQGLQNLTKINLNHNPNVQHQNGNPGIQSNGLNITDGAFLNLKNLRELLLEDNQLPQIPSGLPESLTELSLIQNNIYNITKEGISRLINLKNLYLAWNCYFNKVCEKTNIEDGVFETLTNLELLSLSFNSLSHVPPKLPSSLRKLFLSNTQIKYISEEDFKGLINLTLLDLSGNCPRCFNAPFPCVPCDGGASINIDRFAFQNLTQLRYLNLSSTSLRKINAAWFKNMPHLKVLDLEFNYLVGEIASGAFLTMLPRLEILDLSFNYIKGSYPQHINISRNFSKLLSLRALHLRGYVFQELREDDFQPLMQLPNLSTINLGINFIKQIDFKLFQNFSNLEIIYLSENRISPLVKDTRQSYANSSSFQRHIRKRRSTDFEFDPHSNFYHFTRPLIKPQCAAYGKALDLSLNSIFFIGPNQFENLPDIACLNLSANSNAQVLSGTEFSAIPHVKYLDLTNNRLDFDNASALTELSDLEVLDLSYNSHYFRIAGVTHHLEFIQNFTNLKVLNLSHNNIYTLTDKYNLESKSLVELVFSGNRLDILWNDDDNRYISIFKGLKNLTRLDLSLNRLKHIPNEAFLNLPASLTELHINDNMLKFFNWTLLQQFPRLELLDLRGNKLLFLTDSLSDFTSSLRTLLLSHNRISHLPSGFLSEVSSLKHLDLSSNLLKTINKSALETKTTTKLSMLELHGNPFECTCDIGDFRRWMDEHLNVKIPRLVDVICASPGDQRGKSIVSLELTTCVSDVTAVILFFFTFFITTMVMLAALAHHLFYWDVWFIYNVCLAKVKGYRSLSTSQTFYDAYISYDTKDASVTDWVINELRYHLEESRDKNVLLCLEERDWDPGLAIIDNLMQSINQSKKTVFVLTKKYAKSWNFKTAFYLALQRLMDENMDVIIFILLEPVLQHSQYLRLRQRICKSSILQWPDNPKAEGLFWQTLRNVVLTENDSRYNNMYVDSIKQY
How it was run: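 HEK293 cells stably expressing human TLR8 or TLR9 plus an NF-κB-inducible SEAP reporter, seeded at 5 × 10^4 cells/well for 24 h, then treated for 24 h. Supernatant incubated with QUANTI-Blue at 37 °C for 1 h and OD read at 620 nm. Positive controls were R848 (TLR8) and ODN2006 (TLR9). EC50 reported as mean ± SD.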

HeLa [4] = experiment: Cell cycle arrest in human HeLa cells assessed as accumulation at G0/G1 phase at 20 uM after 24 hrs by propidium iodide staining based flow cytometry (reference value: 52%); type: functional
HMEC = experiment: Antiproliferative activity against HMEC after 24 hrs by WST1 assay; type: cell-based; details: Homo sapiens
How it was run: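 Cells seeded at 5 × 10^3/well and left 24 h, then given a concentration series for 24, 48 or 72 h. WST-1 reagent added and incubated at 37 °C for 30 min–2 h until color change; absorbance 450 nm. Growth inhibition = (1 − [sample − background]/[control − background]) × 100. IC50 mean ± SD, three cell preparations.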

HeLa [5] = experiment: Cell cycle arrest in human HeLa cells assessed as accumulation at G2/M phase at 30 uM after 24 hrs by propidium iodide staining based flow cytometry (reference value: 17%); type: functional
[6] = target: T1, Toll-like receptor 3/8/9 (Homo sapiens); experiment: Agonist activity at TLR3/TLR8/TLR9 in human THP1 cells assessed as increase in IL-6 mRNA level after 12 hrs by qRT-PCR method; type: cell-based
How it was run: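 THP-1 cells (1.5 × 10^6/well) differentiated with PMA (20 nM) for 2 days, then 24 h in fresh RPMI 1640; nonadherent cells removed. Treated with indicated compound concentrations for 12 h, washed with PBS, and mRNA measured by qRT-PCR. Expressed as fold change versus untreated control, poly I:C (5 μg/mL) as reference. Mean ± SD of three independent experiments.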

With `O=[N+]([O-])c1ccc(COc2cc3c(cc2OCc2ccc([N+](=O)[O-])cc2)OC2(C=C3)CCOCC2)cc1` the Activity (HeLa [1]) was 19%, the Activity (HeLa [2]) was 17% and the Activity [3] was “Dose-dependent effect”. For the same compound, the pEC50 (Toll-like receptor 8) was 4.87, the Activity (HeLa [4]) was 43% and the pIC50 (HMEC) was under 4.00. The Activity (HeLa [5]) was 20% and the Activity [6] was “Dose-dependent effect”.
